Ecoli rRNA inh: selective bacterial rRNA inhibition in E. coli; E. coli WT GFP vs humanized-ribosome RFP mutants, fluorescence, 24 h; hits give low values; DMSO median 0, no signal -100; AID 720706; 1.6% of 350,000 active; GFP signal change (wild-type ribosome), % (test concentration not listed);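 active means significant combined selectivity score with lowered wild-type GFP, culture density cut under 30%, mutant RFP and density less affected; inactive means any of these conditions unmet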
DENV2 CPE: DENV2-induced cell death inhibition. AID 651640. 1.7% of 350,000 active. CPE inhibition, % at 9.99 µM. DENV2-infected cells, cytopathic effect rescue, plate reader; in the data active means CPE inhibition above about 20%, passing the limit was not always enough; tested in BHK-21 cells;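 further: 0% = median of neutral control wells and 100% = median of positive control wells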
E-sel inducer: induces E-selectin expression in human endothelial cells; P16581; HUVEC E-selectin immunofluorescence imaging; normalized: neutral wells 0, TNF-alpha wells 100; activation, % at 7.58 µM; 0.37% of 260,000 active;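 active means mean E-selectin-positive cell signal at least 10% of the positive control, reached in at least 60% of replicates, without over 20% cell loss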
Target sequence (P16581 whole entry, looked up): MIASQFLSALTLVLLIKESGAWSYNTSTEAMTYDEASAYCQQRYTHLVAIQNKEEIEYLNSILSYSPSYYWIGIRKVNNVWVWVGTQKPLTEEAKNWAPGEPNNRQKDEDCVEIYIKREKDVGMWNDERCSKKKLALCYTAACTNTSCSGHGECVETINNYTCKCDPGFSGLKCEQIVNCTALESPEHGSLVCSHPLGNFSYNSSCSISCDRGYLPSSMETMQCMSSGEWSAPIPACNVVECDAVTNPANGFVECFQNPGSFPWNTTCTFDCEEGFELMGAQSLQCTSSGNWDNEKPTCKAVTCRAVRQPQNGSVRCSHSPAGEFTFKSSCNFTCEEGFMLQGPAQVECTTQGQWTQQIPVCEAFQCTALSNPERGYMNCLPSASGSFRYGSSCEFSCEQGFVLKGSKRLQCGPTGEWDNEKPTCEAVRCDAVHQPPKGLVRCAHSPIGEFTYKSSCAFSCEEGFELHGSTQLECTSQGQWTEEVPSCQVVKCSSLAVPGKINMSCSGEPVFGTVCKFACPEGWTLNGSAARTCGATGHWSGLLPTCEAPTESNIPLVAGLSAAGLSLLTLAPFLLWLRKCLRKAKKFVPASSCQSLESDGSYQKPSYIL
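material = human umbilical vein endothelial cells (HUVEC), E-selectin induction | quantity = 3,000 cells/well | medium = EGM-2 growth medium on 0.1% gelatin-coated wells | technique = immunofluorescence imaging | read-out basis = % PE-positive cells | control set = TNF-alpha positive control, DMSO neutral control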
miR-122 sensor: inhibitors of miR-122 in Huh7 cells; activation (reporter increase), % at 12.5 µM; 0.3% of 340,000 active; Huh7 miR-122 Renilla luciferase sensor, 48 h; neutral wells = 0, positive control = 100;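 active means mean replicate activation score at least 90 and every replicate individually at or above 90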;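 further: higher luciferase means less miR-122 activity so hits act as miR-122 inhibitors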
Cneo AK release: Cryptococcus neoformans lysis via adenylate kinase release; C. neoformans lysis, adenylate kinase release luminescence, 4 h; normalised: neutral wells 0, clomiphene wells 100; 0.2% of 360,000 active; AID 651654; lysis activity, % at 15 µM;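 active means mean lysis activity across replicates of at least 80%, whatever share of replicates individually reach that level; inactive means mean lysis activity below 80%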
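Test system: log-phase Cryptococcus neoformans yeast cells; Quantity: yeast cell density of 5 × 10^6 cells/mL; Buffer or medium: YPD; Doses: single compound concentration per well; Timing: 4 h at 37 °C static, read 1 h later; Measured by: AK luminescence; Read-out basis: lysis from increased AK signal; Control set: Clomiphene as positive control.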
The depositor's hits bear a star; . = not tested or not shown; ! = a repeat was not active; [ ] = remark or other dose. Sampled rows, rich in hits. Any-hit rate of the full collection: about 3.1%.

SMILES	Ecoli rRNA inh	DENV2 CPE	E-sel inducer	miR-122 sensor	Cneo AK release
COc1ccc2cc(CN(CC3CCCO3)S(=O)(=O)c3ccccc3Cl)c(=O)[nH]c2c1 (stereo not drawn)	-36*	.	.	9	-1
CCOc1cccc(-c2cc(N3CCN(CCO)CC3)n3nccc3n2)c1	3	-4	2	1	3
NC(=O)COC(=O)CSc1cccc2cccc(Cl)c12	-29*	-10	3	.	.
C[C@@H]1CN([C@H](C)CO)C(=O)c2cc(C#CC3(O)CCCC3)cnc2O[C@H]1CN(C)C(=O)C1CCOCC1	1	6	0	-13[16.7 µM]	-1
CC(=NNC(=S)N(Cc1ccccn1)Cc1ccccn1)c1cnccn1	-16*	2	2	.	.
CCC(=O)c1ccc(OCC(=O)Nc2ccc3c(c2)OCCO3)cc1	1	2	0	-9	.
COc1ccc(N2CCN(CC(O)COc3ccc(F)cc3)CC2)cc1 (stereo not drawn)	7	52*	.	-10	-2
C[C@H](CO)N1C[C@H](C)[C@@H](CN(C)C(=O)c2cnccn2)Oc2ncc(-c3cccc(C#N)c3)cc2C1=O	3	-2	0	.	-1
NNC(=O)c1[nH]c2ccc(Cl)cc2c1-c1ccccc1	-31	-12	.	.	.
O=C(NCc1ccccc1)/C(=C\c1cccc([N+](=O)[O-])c1)NC(=O)c1ccco1	17	46*	0	2	0
Cc1ccc(S(=O)(=O)N2CCN(Cc3cccc(F)c3)CC2)cc1	-28*	-5	0	-4	-5
C[C@@H]1CN([C@H](C)CO)C(=O)c2cc(/C=C/c3ccccc3)cnc2O[C@H]1CN(C)S(=O)(=O)c1cccs1	-2	-1	0	.	3
CC(C)CC#Cc1cnc2c(c1)C(=O)N([C@@H](C)CO)C[C@@H](C)[C@@H](CN(C)Cc1ccc3c(c1)OCO3)O2	-4	-7	0	9[16.7 µM]	0
CCN(CC)S(=O)(=O)c1ccc(/C=C/C(=O)Nc2cccc(F)c2)cc1	-17*	-3	.	4	0
C/C=C/c1ccc([C@H]2[C@@H](CO)N(C(=O)C3CC3)C23CN(C(=O)NC(C)C)C3)cc1	1	105*	0	.	.
COc1ccc(Cc2nnc(NC(=O)c3ccccc3[N+](=O)[O-])s2)cc1	-30*	5	0	-5	1
COc1ccccc1-c1cnc2c(c1)C(=O)N([C@@H](C)CO)C[C@@H](C)[C@@H](CN(C)Cc1ccncc1)O2	-5	-12	0	5[16.7 µM]	2
Cc1ccc(S(=O)(=O)NCc2ccncc2)cc1	.	.	.	5	-1
Nc1sc(-c2ccccc2)cc1C(=O)NCCN1CCOCC1	6	26*	0	.	.
CC(Oc1cc2oc(=O)c3c(c2cc1Cl)CCCC3)C(=O)NCC1CCC(C(=O)O)CC1 (stereo not drawn)	-14	-6	87*	2	0
C[C@@H]1CN([C@H](C)CO)C(=O)c2cccc(NC(=O)Nc3ccccc3)c2O[C@@H]1CN(C)C(=O)Nc1ccc(F)cc1	0	4	0	3[16.7 µM]	-1
Cc1ccc(S(=O)(=O)Nc2ccc3c(c2)C(=O)N([C@H](C)CO)C[C@H](C)[C@@H](CN(C)Cc2ccccc2)O3)cc1	-3	-9	0	17[16.7 µM]	100*!
CCOC(CNC(=O)c1cc2c(=O)n(CC)c3ccccc3c2s1)OCC	5	14	0	-3	1
COc1ccc2c(=O)c(C(=O)NCCc3ccccc3)c[nH]c2c1	-27*	-2	0	.	-1
COc1ccc2c3c(n(C)c2c1)[C@H](CO)N(C(=O)NC(C)C)CC31CCN(CC2CC2)CC1	6	-3	0	.	.
SMILES	Ecoli rRNA inh	DENV2 CPE	E-sel inducer	miR-122 sensor	Cneo AK release
CCCN1[C@H](C(=O)N(C)C)[C@@H](CO)[C@@H]2Cn3c(ccc(/C=C/c4ccccc4)c3=O)[C@@H]21	-1	56*	0	.	41
Cc1ccc(C)c(NC(=O)CSc2c(C)n[nH]c2C)c1	-55*	-2	3	-6	0
O=C(c1ccc(NC2=NC3CS(=O)(=O)CC3S2)cc1)N1CCN(c2ccc([N+](=O)[O-])cc2)CC1 (stereo not drawn)	13	39*	.	0	17
C[C@@H]1CCCCO[C@@H](CN(C)Cc2ccc3c(c2)OCO3)[C@H](C)CN([C@H](C)CO)C(=O)c2cc(NC(=O)CCC(F)(F)F)ccc2O1	2	13	0	28[16.7 µM]	1
C[C@H]1CN([C@@H](C)CO)C(=O)c2cccc(NS(=O)(=O)c3ccc(Cl)cc3)c2O[C@@H]1CN(C)CC1CC1	.	2	.	-3[16.7 µM]	89*
COc1ccc(-c2nc(CN3CCCCC3c3nccn3C)c(C)o2)c(C)c1C (stereo not drawn)	-33*	-4	0	0	0
CCCNC(=O)N(C)C[C@H]1Oc2ncc(C3=CCCC3)cc2C(=O)N([C@@H](C)CO)C[C@H]1C	3	4	0	0[16.7 µM]	-2
C[C@@H]1CN([C@H](C)CO)C(=O)c2cc(C3=CCCCC3)cnc2O[C@@H]1CN(C)C(=O)c1cccc(F)c1	3	3	0	40[16.7 µM]	2
C[C@H]1CN([C@@H](C)CO)C(=O)c2ccccc2-c2ccccc2CO[C@@H]1CN(C)S(C)(=O)=O	2	.	.	.	.
O=S(=O)(Cc1ccccc1)NCC[C@@H]1CC[C@H](NS(=O)(=O)c2ccccc2)[C@@H](CO)O1	0	18	0	.	-1
Cc1cccc(NC(=O)/C(C#N)=C\c2cc(C)n(-c3ccc(C(=O)O)cc3)c2C)c1	-28*	0	.	.	.
COc1ccc(CN(C)C[C@@H]2Oc3ccc(NC(=O)C4CC4)cc3C(=O)N([C@@H](C)CO)C[C@H]2C)cc1	5	.	0	12[16.7 µM]	92*
CC(C)[C@@H]1COCn2nncc2CC[C@H](C)C(=O)N1	0	.	.	.	.
CC=Cc1ccc2n(c1=O)C[C@@H]1[C@@H](CO)[C@H](C(=O)NCC(F)(F)F)[C@H]2N1C(=O)C1CCCC1 (mixture of isomers)	0	18	0	.	.
CCC(=O)Nc1ccc2c(c1)C(=O)N(C)[C@@H]1CC[C@H](CC(=O)NCCCN(C)C)O[C@H]1CO2	2	-4	0	1[16.7 µM]	-1
